For 38 variants, yeast fitness results are on record in the RNAGym collection of RNA variant scans (doi:10.1126/science.aae0568).

Variants at the floor of the assay were thinned out.

B1: tRNA (parent)
chain: GUUCCGUUGGCGUAAUGGUAACGCGUCUCCCUCCUAAGGAGAAGACUGCGGGUUCGAGUCCCGUACGGAACG

The data set covers variants of B1. The experiment in a line: yeast fitness relative to wild type (ratio to wild type); higher = fitter; tRNA-Arg(CCU), competitive growth, 37 C, YPD. An outline of the steps: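 Genotype frequency changes were the basis for Darwinian fitness relative to wild type. The frequencies came from 100-nucleotide paired-end sequencing of gene amplicons from the start population and each end population of pooled yeast strains with tRNA-Arg(CCU) gene variants at the native locus. Competition ran in YPD at 37°C for 24 hours in six replicates, genotypes needed ≥ 100 starting reads, and estimates < 0.5 were set to 0.5.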
Take GUUUCGUUGGCGUAAUGGUAACGCGACUCCCUCCUAGGGAGAAGACUGCGGGUUCGAGUCCCGUAGGGAACG [C4U U26A A37G C66G]: the yeast fitness is not above 0.5. As for GUUUCGUUGGCGUAAUGGUAACGCGUCUCCCUCCUAAGGAGAAGACUGCGGGUCCGAGUCCUGUACGGAACG [C4U U54C C62U], the figure is 0.578.

Take GUUUCGUUGGCGUAAUGGUAACGCGUCUCCCUCCUAAGGAGAAGACUGCGGGUACGAGUCCCGUACGGAACG [C4U U54A]: the yeast fitness worked out at 0.627. For the variant GUUUCGUUGGCGUAAUGGUAACGCGCCUCCCUCCUCAGGAGAAGACUGCGGGUUCGAGUCCCGAACGGACCG [C4U U26C A36C U64A A70C], the yeast fitness is not above 0.5.

As to GUUUCGUUGGCGUAAUGGUAACGCGCCUCCCUCCUAAGGAGAAGACUGCGGGUUCGAGUCCCGUACGGAACG [C4U U26C], the yeast fitness came out at 1.04. Next, GUUUCGUUGGCGUAAUGGCAACGCGUCUCCCUCCUAAGGUGAAGACUGCGGGUUCGAGUCCCGUACGGAACG [C4U U19C A40U]: 0.674. Consider GUUUCGUUGGCGUAAUGGAAACGCGUCUCCCUCCUAGGGAGAACACUGCGGGUUCGUGUCCCGUACGCAACG [C4U U19A A37G G44C A57U G68C], for which the yeast fitness was not above 0.5. GUUUCGUUGGCGUAAUGGUAACGCGUCUCCCCCUUAAAGAGAAGACUGCGGGUUCGAGUCCCGUACGGAACG [C4U U32C C34U G38A]: the yeast fitness is not above 0.5. As for GUUUCGUUGGCGUAAUGGUAACGCGACUCCCUAGUAAGGAGAAGACUGCGGGUUCGAGUCCCGUACGGAACG [C4U U26A C33A C34G], the figure is not above 0.5; as for GUUUCGUUGGCGUAAUGGUAACGCGACUCCCUCCUAAGGAGAAGACUGCGGGUUCAAGUCCCGUACGGAACG [C4U U26A G56A], 0.632.

GUUUCGUUGGCGUAAAGGUAACACGUCUCCCUCCUGAGGAGAAGACUGGGGGUUCGAGUCCCGUACGGAACG [C4U U16A G23A A36G C49G]: the yeast fitness is not above 0.5. As for GUUUCGUUGGCGUAAUGGCAACGCGUCUCCAUCCUAAGGACAAGACUGCGGGUUAGAGUCCCGUACGGAACG [C4U U19C C31A G41C C55A], the figure is not above 0.5; as for GUUUCGUUGGCGUAAGGGUAACGCGUCUCCCUCCUAAGGAGAAGACGGCGGGUUCGAGUCCCGUACGGAACG [C4U U16G U47G], 0.602.

As for GUUUCGUUGGCGUAAUGGUAACGCGUCGCCCUCCUAAGGAGAAGACUGCGGGUUCGAGUACCGUACGGAACG [C4U U28G C60A], the yeast fitness turned out to be 0.503.

In the case of GUUUCGUUGGCGUAAUGGUAACGCGUCUCCCUCCCAAGGAGAAGACUGCAGGUUCGAGUCCCGUAAGGAACG [C4U U35C G50A C66A], the yeast fitness worked out at 0.689. Next, GUUUCGUUGGCGUAAUGGUAACGCGUCUCCCUCCCAAGGAGAAGACUGCGGGUUCGAGUCACGUACGGAACG [C4U U35C C61A]: 0.555; GUUUCGUUGGCGUAAUGGUAACGCGGCUUCCUCCUAAGGAGAAGACUGCGGGUUCGAGUCCCGUUCGAAACG [C4U U26G C29U A65U G68A]: not above 0.5.

GUUUCGUUGGCGUAAUGGUAACGCGUCUCCCUCCCGAGGAGAACACUGCGGGUUCGAGUCCCGUACGGAACG [C4U U35C A36G G44C]: the yeast fitness amounted to 0.708. For GUUUCGUUGGCGUAAAGGUAACACGUCUCCCUCCUGAGGAGAAGACUGGGGGUUCGAGUCACGUACGGAACG [C4U U16A G23A A36G C49G C61A], the yeast fitness was not above 0.5. Next, GUUUCGUUGGCGUAAUGGUAACGCGUCUCCCUCCAUAGGAGAAGACUGCGGGUUCGAGUCUCGUACGGAACG [C4U U35A A36U C61U]: not above 0.5. As for GUUUCGUUGGCGUAAUGGAAACGCGUCUUCCUGCUAAGGAGAAGACUGCGGGUUCGAGUCCAGUACGGAACG [C4U U19A C29U C33G C62A], the figure is not above 0.5; as for GUUUCGUUGGCGUAAUGGAAACGCGUCUCCGUCCUAAGGAGAAGACUGCGGGUUCGAGUCCCGUCUGGAACG [C4U U19A C31G A65C C66U], not above 0.5; as for GUUUCGUUGGCGUAAUGGUAACGCGUCUCCCUCCCAAGGAGGAGACUGCGGGUUCGAGUCCCGUACGGAACG [C4U U35C A42G], 0.581. Next, GUUUCGUUGGCGUAAUGGUAACGCGCCUCCCUCCUCAGGAGAAGACUGCGGGUUCGAGUCCCGUACGGAACG [C4U U26C A36C]: not above 0.5. In the case of GUUUCGUUGGCGUAACGGUAACGCGUCUCCCUCCUAAGGAGGAGACUGCGGGUUCGAAUCCCGUACGGAACG [C4U U16C A42G G58A], the yeast fitness was found to be 0.552. As to GUUUCGUUGGCGUAAUGGUAACGCGUCUCCCCCCUAAGGAGAAGACUGCGGGUUCGAGUCCCGUACGGAACG [C4U U32C], the yeast fitness is 0.944.

Consider GUUUCGUUGGCGUAAUGGUAACGCGUCUCCCUCCUAAGGAGAAGACUGCGGGUUCGAGCCCCGUACGGAACG [C4U U59C], for which the yeast fitness is 0.853. As for GUUUCGUUGGCGUAAUGGUAACGCGACUCCCUCCUACGGAGCAGACUGUGGGUUCAAGUCCCGUACGGAACG [C4U U26A A37C A42C C49U G56A], the figure is not above 0.5; as for GUUUCGUUGGCGUAAUGGUAACGCGUCACUCUCCUAAGGAGAAGACUGCGGGUUCGGGUCCCGUACGGAACG [C4U U28A C30U A57G], 0.547. Next, GUUUCGUUGGCGUAAUGGUAACGCGUCUCCCACCUAAGGAGAAGACUGUGGGUUCGAGUCCCGUACGGAACG [C4U U32A C49U]: 0.61; GUUUCGUUGGCGUAACGGUAACGCGUCUCCCUCCUAAGGAGAAGACUCCGGGUUCGAGUCCCGUACGGAACG [C4U U16C G48C]: 0.702. GUUUCGUUGGCGUAAUGGUAACGCGUCUCCCUCCUAAGGAGAAGACUGCGGGCUCGAGUCCCGUACGGAACG [C4U U53C]: the yeast fitness turned out to be 0.869. As for GUUUCGUUGGCGUAAUGGUAACGCGGCUCCCUCCUAAUGAGAAGACUGCGGGUUCGAGUCCCGUACGGAACG [C4U U26G G38U], the figure is 0.508. Next, GUUUCGUUGGCGUAAUGGUAACGCGUCGCCCUCCUAAGGAGAAGACUGAGGGUUCGAGUCCGGUACGGAACG [C4U U28G C49A C62G]: not above 0.5. Next, GUUUCGUUGGCGUAAUGGUAACGCGUCACCCUCCUAAGGAGAAGACUGCGGGUUCGAGUCCCGUACGGAACG [C4U U28A]: 0.749; GUUUCGUUGGCGUAAUGGUAACGCGGCUCCCUCCUAAGGAGAAAACUGCGGGUUCGAGUCCCGUACGGAACG [C4U U26G G44A]: 0.591.

Regarding GUUUCGUUGGCGUAAUGGUAACGCGUCACCCUCCUAAGGAGAAGACUGCGGGUUCGAGUCCCGUAUGGAACG [C4U U28A C66U], the yeast fitness stood at 0.658. As for GUUUCGUUGGCGUAAUGGUAACGCGUCUCCCUCCUAAGGAGAAGACCGCGGCUUCGAGUCACGUACGGAACG [C4U U47C G52C C61A], the figure is not above 0.5.
